logP and IC50 data for 18 molecules are collected here from ChEMBL document CHEMBL1143966, “Design and synthesis of eugenol derivatives, as potent 15-lipoxygenase inhibitors” (Bioorg Med Chem, 2008).

By logP is commonly meant the decadic logarithm of the partition coefficient of the neutral form, usually between octanol and water. The IC50 is the concentration needed to halve the response being measured. Low values mean higher potency, high ones lower potency.

Series [1] is described as follows: Partition coefficient, log P of the compound. Type of series: physicochemical. As to conditions: octanol/water.
Series [2] is described as follows: Inhibition of soybean 15-lipoxygenase. On the set-up: species or system Glycine max. Summed up: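 Soybean 15-lipoxygenase with linoleic acid substrate (final 134 µM) in 0.1 M borate buffer pH 9 at 20 ± 1 °C. Absorbance read at 234 nm for 60 s after enzyme addition. Inhibitor plus linoleic acid served as blank. At least six controls and three tubes per inhibitor solution. Enzyme kept on ice, with controls run at intervals. IC50 from linear interpolation around 50% activity.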

In the case of `C=CCc1ccc(OC(=O)c2ccccn2)c(OC)c1`, the logP in series [1] was found to be 0.86. This molecule also yielded an IC50 in series [2] of 33.3 µM. For the molecule `C=CCc1ccc(OC(=O)c2cccc(C)c2)c(OC)c1`, in series [1], the logP was found to be 2.87. Besides, the IC50 in series [2] was determined as 11.4 µM. For `C=CCc1ccc(OC(=O)C2CCCCC2)c(OC)c1`, the logP in series [1] worked out at 3.52. In addition, the IC50 in series [2] came out at 2.2 µM. In series [1], `C=CCc1ccc(OC(=O)c2ccc(C)cc2)c(OC)c1` registered a logP of 2.87. The molecule further had an IC50 in series [2] of 14.6 µM.

As to `C=CCc1ccc(OC(=O)c2cccnc2)c(OC)c1`, the logP in series [1] is 0.86. In series [2], this molecule had an IC50 of 1.7 µM. Molecule `C=CCc1ccc(OC(=O)c2cccc(OC)c2)c(OC)c1` registered a logP in series [1] of 1.86. In series [2], this molecule gave an IC50 of 23 µM. For `C=CCc1ccc(OC(=O)c2ccncc2)c(OC)c1`, the logP in series [1] worked out at 0.86. This molecule yielded an IC50 in series [2] of 2.3 µM. `C=CCc1ccc(OC(=O)c2cccc(Cl)c2)c(OC)c1`: the logP in series [1] stood at 2.79. In series [2], 5.2 µM corresponded to half-maximal inhibition (IC50). `C=CCc1ccc(OC(=O)c2ccccc2)c(OC)c1` [EUGENYL BENZOAT] came in with a logP in series [1] of 2.25. Besides, the IC50 in series [2] worked out at 4.4 µM. As to `C=CCc1ccc(OC(=O)c2ccccc2Cl)c(OC)c1`, in series [1], the logP turned out to be 2.79. Further, in series [2], the IC50 worked out at 168 µM.

The molecule `C=CCc1ccc(OC(=O)C23CC4CC(CC(C4)C2)C3)c(OC)c1` showed a logP in series [1] of 4.82. For the same molecule, it took 0.017 µM to reach half-maximal inhibition in series [2] (IC50). In series [1], `C=CCc1ccc(OC(=O)c2ccccc2F)c(OC)c1` yielded a logP of 2.7. Also, the IC50 in series [2] amounted to 6.7 µM. On to `C=CCc1ccc(OC(=O)c2ccc(Cl)cc2)c(OC)c1`, for which the logP in series [1] is 2.79. In addition, half-maximal inhibition in series [2] (IC50) required 134 µM. Regarding `C=CCc1ccc(OC(=O)c2cccc(F)c2)c(OC)c1`, the logP in series [1] amounted to 2.7. In series [2], the IC50 turned out to be 2.1 µM. Take `C=CCc1ccc(O)c(OC)c1` [EUGENOL]: the IC50 in series [2] turned out to be 34.6 µM. Molecule `C=CCc1ccc(OC(=O)c2ccccc2C)c(OC)c1` showed a logP in series [1] of 2.87. 77.2 µM corresponded to half-maximal inhibition in series [2] (IC50). For `C=CCc1ccc(OC(=O)c2ccc(F)cc2)c(OC)c1`, in that order: 2.7 and 7.2 µM. `C=CCc1ccc(OC(=O)c2ccc(OC)cc2)c(OC)c1` registered a logP in series [1] of 1.86. The molecule further displayed an IC50 in series [2] of 19 µM.
